In publication PMC11191573 (ACS Omega, 2024):

Assays:
[1] = system: TNF mRNA in THP-1 cells; assay: RT-qPCR of TNF in Aβ1–42-stimulated THP-1 cells; format: cell-based, human; conditions: 10 μM Aβ1–42, 24 h; ARA 0.1 μM, LPC 10 μM, LTN 0.1 μM, POA 10 μM, ZX 1 μM
[2] = target: T1, Aβ1–42 (Homo sapiens, UniProt P05067); assay: FTIR spectroscopy of Aβ1–42 secondary structure; format: biochemical; conditions: after ThT assay, mixed with Aβ1–42
Procedure, shortened: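 Samples came from completed ThT assays (50 μM Aβ1−42 ± 100 μM constituent, 37 °C, 3 h). 15 μL was dried on a diamond ATR prism at 25 °C, repeated twice. ATR-FTIR spectra were taken over 1500–1700 cm−1 with 100 s integration. The area under the parallel β-sheet absorbance band was integrated. Mean ± SD, n = 3; Dunnett's test.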

[3] = target: T1, Aβ1–42; assay: Transmission electron microscopy of Aβ1–42 fibrils after ThT assay; format: biochemical; conditions: 100 μM constituent, 50 μM Aβ1–42, 3 h incubation
Procedure, shortened: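 After the 3 h, 37 °C ThT assay (50 μM Aβ1−42, 100 μM constituent), 10 μL was spotted on a copper grid. It was stained with 2% aqueous uranyl acetate, blotted, air-dried and imaged by TEM at 120 kV.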

[4] = target: T1, Aβ1–42; assay: ThT assay of Aβ1–42 aggregation; format: biochemical; conditions: for Time course of RFU (curve shape) at lower concentrations: 25 and 50 μM constituent, data not shown; for Concentration dependence of activity in ThT assay: 25, 50, 100 μM
Procedure, shortened: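 Aβ1−42 was dissolved in 2 mM NaOH, lyophilized, then taken up in 20 mM phosphate buffer pH 7.4. Final concentrations were 50 μM Aβ1−42, 200 μM ThT and 100 μM constituent (25 and 50 μM for concentration dependence). Fluorescence (Ex 440/Em 484 nm) was read every 5 min for 3 h at 37 °C and blank-subtracted. Phenol red was the positive control and Aβ alone the negative. IC50 came from sigmoidal fitting. Mean ± SD, n = 3.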

[5] = system: THP-1 cells; assay: MTT assay; format: cell-based, human; conditions: 0, 0.1, 1 or 10 μM tested, 24 h
Procedure, shortened: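 THP-1 cells were plated at 5 × 10^4 cells/well and cultured 24 h at 37 °C. Medium containing 0, 0.1, 1 or 10 μM constituent was added for a further 24 h. Viability was measured with an MTT kit per the manufacturer's protocol and used to set nontoxic working concentrations.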

[6] = system: IL 1B mRNA in THP-1 cells; assay: RT-qPCR of IL 1B in Aβ1–42-stimulated THP-1 cells; format: cell-based, human; conditions: 10 μM Aβ1–42, 24 h; ARA 0.1 μM, LPC 10 μM, LTN 0.1 μM, POA 10 μM, ZX 1 μM
[7] = target: T1, Aβ1–42; assay: PICUP oligomerization assay; format: biochemical; conditions: 50 μM constituent (final), 25 μM Aβ
[8] = target: Aβ1–42 fibrils (Homo sapiens, UniProt P05067); assay: Aβ fibril destabilization assay; format: biochemical; conditions: 100 μM constituent, 50 μM Aβ1–42 fibrils, 37 °C, 5 h
Procedure, shortened: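 Aβ1−42 was pre-aggregated at 37 °C for 2 days, and fibril formation was confirmed by 1 h of stable ThT RFU. Constituent was then added (100 μM final; 50 μM Aβ1−42) and ThT fluorescence (Ex/Em 440/484 nm) was read for 5 h at 37 °C as in the aggregation assay. AUC was calculated. Mean ± SD, n = 3; Dunnett's test.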

[9] = system: TNF protein in THP-1 cell culture media; assay: ELISA of TNF in supernatant of Aβ1–42-stimulated THP-1 cells; format: cell-based, human; conditions: 10 μM Aβ1–42, 24 h; LTN 0.1 μM
Procedure, shortened: (§1)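 THP-1 cells were seeded at 5 × 10^5 cells/mL and differentiated to adherent macrophage-like cells (24 h). They were rested 24 h at 37 °C in RPMI-1640/10% FBS/1% P/S, then stimulated with 10 μM Aβ1−42 ± constituent for 24 h. Supernatant was assayed with human IL-1β or TNF-α sandwich ELISA kits, reading A450 and converting to pg/mL. Mean ± SE, n = 3; Tukey's test.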

[10] = system: Caco-2 cells; conditions: in vitro; cited from earlier work
[11] = system: Aβ; conditions: previously shown; cited from earlier work
[12] = monkeys, after feeding; cited from earlier work
[13] = system: IL 1B protein in THP-1 cell culture media; assay: ELISA of IL 1B in supernatant of Aβ1–42-stimulated THP-1 cells; format: cell-based, human; conditions: 10 μM Aβ1–42, 24 h; LTN 0.1 μM
Procedure, shortened: as §1

[14] = target: T1, Aβ1–42; conditions: previous paper; cited from earlier work

T1 sequence (P05067 672-713): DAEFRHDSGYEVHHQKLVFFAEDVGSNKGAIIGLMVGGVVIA
Sequence of Aβ1–42 fibrils (P05067 672-713): as above

Compound | TNF mRNA induced by Aβ1–42 [1] | AUC of absorbances in the range of 1615–1645 cm^–1 (parallel β-sheet) [2] | Inhibition of Aβ1–42 aggregation observed by TEM [3] | IC50 [4] [µM] | RFU at start of ThT assay ([4]; 100 μM ARA, 50 μM Aβ1–42) | Time course of RFU (curve shape) at lower concentrations [4] | Optimal (nontoxic) concentration determined by MTT assay [5] [µM] | IL 1B mRNA induced by Aβ1–42 [6] | Inhibition of Aβ1–42 oligomerization (PICUP) [7] | RFU of ThT during incubation with preformed Aβ1–42 fibrils [8] | Protein concentration of TNF in the supernatant [9] | Intestinal absorption of LTN in the presence of LPC [10] | Inhibition of Aβ aggregation [11] | Concentration of LTN in the brains [12] | Concentration dependence of activity in ThT assay [4] | Protein concentration of IL 1B in the supernatant [13] | Morphology of Aβ fibrils by TEM [3] | Effect on Aβ1–42 aggregation [14]
CCCCC/C=C\C/C=C\C/C=C\C/C=C\CCCC(=O)O [ARA, arachidonic acid] | not suppressed | decrease | inhibited Aβ1–42 aggregation | 37.4 | approximately 25 RFU | did not improve | 0.1 | not suppressed | did not inhibit oligomerization | remained unchanged | – | – | – | – | – | – | – | –
CC1=C[C@H](O)CC(C)(C)[C@H]1/C=C/C(C)=C/C=C/C(C)=C/C=C/C=C(C)/C=C/C=C(C)/C=C/C1=C(C)C[C@@H](O)CC1(C)C [LTN, lutein] | suppressed | particular decrease | inhibited the Aβ1–42 aggregation the most | 74 | – | sigmoidal curve | 0.1 | suppressed | did not inhibit oligomerization | remained unchanged | no difference was observed | increases | inhibit Aβ aggregation | increases | concentration-dependent | suppressed | – | –
CCCCCC/C=C\CCCCCCCC(=O)O [POA, palmitoleic acid] | not suppressed | – | inhibited Aβ1–42 aggregation | – | – | – | 10 | not suppressed | inhibited oligomerization | decreased | – | – | – | – | no concentration dependence | – | amorphous | –
CC1=C(/C=C/C(C)=C/C=C/C(C)=C/C=C/C=C(C)/C=C/C=C(C)/C=C/C2=C(C)C[C@@H](O)CC2(C)C)C(C)(C)C[C@H](O)C1 [ZX, zeaxanthin] | not suppressed | decrease | inhibited Aβ1–42 aggregation | – | – | – | 1 | not suppressed | inhibited oligomerization | remained unchanged | – | – | inhibit Aβ aggregation | – | – | – | – | –
L-α-lysophosphatidylcholine [LPC] | not suppressed | particular decrease | inhibited Aβ1–42 aggregation | – | – | did not improve | 10 | not suppressed | – | remained unchanged | – | – | – | – | – | – | – | facilitates Aβ1–42 aggregation
